Data on 13 compounds can be found in ChEMBL document CHEMBL3792371 (Bioorg Med Chem Lett, 2016).

Assay [1] addresses Sodium-dependent serotonin transporter (Rattus norvegicus, UniProt P31652). Kind of assay: Inhibition of SERT in rat striatal synaptosomes assessed as reduction of [3H]5-HT uptake preincubated for 5 mins followed by [3H]5-HT addition measured after 10 mins by liquid scintillation spectrometric method. The assay is classed as subcellular, Striatum. The gist of the method: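 Rat striatal synaptosomes were made as for the DAT assay: 20 µg protein in oxygenated Krebs'-HEPES buffer (pH 7.4) containing pargyline and ascorbic acid. Inhibitor was 0.1 nM–1 mM final (7–9 concentrations), run in duplicate at 34 °C. [3H]5-HT was 10 nM final. Nonspecific uptake was defined with 10 µM fluoxetine. Filters were washed with ice-cold Krebs' buffer containing 1 mM catechol. Specific uptake was expressed as % of control, n = 4 rats.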

The species entered for assay [2] is Rattus norvegicus. Put plainly: Selectivity ratio of Ki for SERT in rat striatal synaptosomes to Ki for VMAT2 in rat striatal synaptic vesicle. The assay is classed as subcellular. The gist of the method:
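Ratio of SERT Ki to VMAT2 Ki. […] 10 nM [3H]5-HT then added for 10 min at 34°C. Nonspecific uptake measured with 10 µM fluoxetine. n = 4 rats. VMAT2 Ki from vesicular [3H]DA uptake.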

The target in assay [3] is Synaptic vesicular amine transporter (Rattus norvegicus, UniProt Q01827). Kind of assay: Inhibition of VMAT2 in rat striatal synaptic vesicle assessed as reduction of [3H]dopamine uptake after 8 mins by liquid scintillation spectrometric method. In outline: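 Vesicles prepared from rat striata by sucrose homogenisation, osmotic shock and differential centrifugation. Inhibitor at 0.1 nM–10 mM with 0.1 µM [3H]DA. Filtration, then scintillation counting. n = 3–4 rats.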

Assay [4] deals with Sodium-dependent dopamine transporter (Rattus norvegicus, UniProt P23977). Put plainly: Inhibition of DAT in rat striatal synaptosomes assessed as reduction of [3H]dopamine uptake preincubated for 5 mins followed by [3H]dopamine addition measured after 10 mins by liquid scintillation spectrometric method. Type of assay: subcellular, Striatum. In outline: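 Rat striatum homogenized in ice-cold 0.32 M sucrose with 5 mM NaHCO3 (pH 7.4), spun at 2000g and then 20,000g. Synaptosomes (20 µg protein) were resuspended in oxygenated Krebs'-HEPES buffer (pH 7.4) with pargyline and ascorbic acid. Inhibitor was 0.1 nM–1 mM final (7–9 concentrations), run in duplicate at 34 °C. [3H]DA was 10 nM final. Nonspecific uptake was defined with 10 µM GBR 12909. Reactions were filtered on GF/B filters. Specific uptake was expressed as % of control, n = 3–4 rats.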

The species named for assay [5] is Rattus norvegicus. Kind of assay: Selectivity ratio of Ki for DAT in rat striatal synaptosomes to Ki for VMAT2 in rat striatal synaptic vesicle. The assay is classed as subcellular. The gist of the method:
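Ratio of DAT Ki to VMAT2 Ki. […] 10 nM [3H]DA then added for 10 min at 34°C. Nonspecific uptake measured with 10 µM GBR 12909. VMAT2 Ki from vesicular [3H]DA uptake.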

Sequence of Sodium-dependent serotonin transporter (P31652 whole entry): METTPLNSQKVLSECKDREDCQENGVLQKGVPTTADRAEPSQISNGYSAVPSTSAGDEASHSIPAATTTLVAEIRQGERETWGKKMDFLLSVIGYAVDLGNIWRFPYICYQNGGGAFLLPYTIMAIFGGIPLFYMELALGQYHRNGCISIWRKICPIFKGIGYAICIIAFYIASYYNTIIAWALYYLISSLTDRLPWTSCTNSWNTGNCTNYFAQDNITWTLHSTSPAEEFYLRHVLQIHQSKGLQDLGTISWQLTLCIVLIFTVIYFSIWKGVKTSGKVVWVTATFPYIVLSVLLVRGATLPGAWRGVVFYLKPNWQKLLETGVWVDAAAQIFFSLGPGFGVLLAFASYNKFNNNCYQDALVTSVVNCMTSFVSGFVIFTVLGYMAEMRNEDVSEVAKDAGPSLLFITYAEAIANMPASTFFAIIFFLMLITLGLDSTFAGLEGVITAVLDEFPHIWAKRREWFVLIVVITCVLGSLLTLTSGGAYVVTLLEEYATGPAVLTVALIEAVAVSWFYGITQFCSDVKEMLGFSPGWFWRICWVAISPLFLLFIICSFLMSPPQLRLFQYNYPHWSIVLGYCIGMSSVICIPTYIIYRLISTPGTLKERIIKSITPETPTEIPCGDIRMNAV
Sequence of Sodium-dependent dopamine transporter (P23977 whole entry): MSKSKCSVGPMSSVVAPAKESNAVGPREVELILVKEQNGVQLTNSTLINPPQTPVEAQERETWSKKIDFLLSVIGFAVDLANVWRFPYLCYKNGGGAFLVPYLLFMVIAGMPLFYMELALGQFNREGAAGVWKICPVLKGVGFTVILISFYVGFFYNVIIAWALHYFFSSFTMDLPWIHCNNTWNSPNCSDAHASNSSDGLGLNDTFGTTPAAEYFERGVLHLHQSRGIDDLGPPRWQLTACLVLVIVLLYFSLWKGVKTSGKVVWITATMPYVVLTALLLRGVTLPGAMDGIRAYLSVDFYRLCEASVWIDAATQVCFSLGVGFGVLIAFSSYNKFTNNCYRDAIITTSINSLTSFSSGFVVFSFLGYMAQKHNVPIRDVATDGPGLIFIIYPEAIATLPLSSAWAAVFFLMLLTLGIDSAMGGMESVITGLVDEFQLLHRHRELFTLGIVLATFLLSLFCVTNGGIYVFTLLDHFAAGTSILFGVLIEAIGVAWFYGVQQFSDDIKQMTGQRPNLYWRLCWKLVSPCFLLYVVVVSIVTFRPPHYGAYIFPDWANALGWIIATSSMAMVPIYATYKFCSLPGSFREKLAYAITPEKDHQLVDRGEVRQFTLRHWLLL
Sequence of Synaptic vesicular amine transporter (Q01827 whole entry): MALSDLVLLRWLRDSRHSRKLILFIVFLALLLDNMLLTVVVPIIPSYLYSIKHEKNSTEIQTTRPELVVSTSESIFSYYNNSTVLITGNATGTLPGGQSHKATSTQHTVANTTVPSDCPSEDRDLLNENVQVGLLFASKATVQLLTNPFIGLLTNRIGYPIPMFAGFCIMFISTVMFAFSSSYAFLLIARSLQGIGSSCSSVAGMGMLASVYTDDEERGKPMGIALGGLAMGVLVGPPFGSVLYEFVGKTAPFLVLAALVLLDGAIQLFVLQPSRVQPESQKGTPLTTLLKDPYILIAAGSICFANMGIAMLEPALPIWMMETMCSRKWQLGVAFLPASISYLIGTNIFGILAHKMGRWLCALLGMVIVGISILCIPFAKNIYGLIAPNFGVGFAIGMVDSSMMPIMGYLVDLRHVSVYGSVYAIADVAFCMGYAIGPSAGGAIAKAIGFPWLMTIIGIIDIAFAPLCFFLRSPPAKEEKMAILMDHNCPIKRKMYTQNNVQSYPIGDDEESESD

As for `OC[C@H](O)CN1[C@@H](CCc2ccc(O)cc2)CCC[C@H]1CCc1ccc(O)cc1`, the Ki (commonly the dissociation constant of the complex between target and ligand, obtained from inhibition or displacement) in assay [1] was 12.9 µM; in assay [3], 0.039 µM; in assay [4], 1.43 µM. Besides, the Ratio Ki in the assay listed under Rattus norvegicus [2] worked out at 331.
Turning to `CN1[C@@H](CCc2ccc(OCCF)cc2)CCC[C@H]1CCc1ccc(OCCF)cc1`, the Ki stood at 7.43 µM in assay [1], 0.14 µM in assay [3] and 3.43 µM in assay [4].
Consider `Oc1ccc(CC[C@H]2CCC[C@@H](CCc3ccc(O)cc3)N2)cc1`, for which the inhibition constant (Ki) was found to be 1.03 µM in assay [1], 0.031 µM in assay [3] and 0.866 µM in assay [4].
As to `OC[C@H](O)CN1[C@@H](CCc2ccc(O)cc2)CCC[C@H]1CCc1ccc(OCCF)cc1`, the Ratio Ki in the assay listed under Rattus norvegicus [5] worked out at 87. Further, the inhibition constant Ki was determined as 1.43 µM in assay [1], 0.063 µM in assay [3] and 5.47 µM in assay [4].
As to `CC(=O)Oc1ccc(CC[C@H]2CCC[C@@H](CCc3ccc(OC(C)=O)cc3)N2C)cc1`, the inhibition constant Ki in assay [1] is 11.6 µM; in assay [3], 0.071 µM; in assay [4], 2.13 µM. Further, the Ratio Ki in the assay listed under Rattus norvegicus [2] is 163.
In the case of `FCCOc1ccc(CC[C@H]2CCC[C@@H](CCc3ccc(OCCF)cc3)N2)cc1`, the inhibition constant (Ki) in assay [1] came out at 0.64 µM; in assay [3], 0.04 µM; in assay [4] it was 1.67 µM.
Turning to `CC(=O)Oc1ccc(CC[C@H]2CCC[C@@H](CCc3ccc(OC(C)=O)cc3)N2)cc1`, the values for the Ki in assay [1], in assay [3] and in assay [4] were 2.13 µM, 0.22 µM and 1.47 µM, respectively.
For `Oc1ccc(CC[C@H]2CCC[C@@H](CCc3ccc(OCCF)cc3)N2)cc1`, the inhibition constant (Ki) in assay [1] stood at 1.05 µM; in assay [3] it was 0.032 µM; in assay [4], 1.66 µM.
Regarding `COc1ccc(CC[C@H]2CCC[C@@H](CCc3ccc(OC)cc3)N2C[C@@H](O)CO)cc1`, the values for the Ki in assay [1] and in assay [4] were 9.36 µM and 1.44 µM, respectively.
Take `CN1[C@@H](CCc2ccc(O)cc2)CCC[C@H]1CCc1ccc(O)cc1`: the Ki in assay [1] is 12 µM; in assay [3] it was 0.046 µM; in assay [4], 1.35 µM. Besides, in the assay filed under Rattus norvegicus [2], the Ratio Ki worked out at 260.
Regarding `CN1[C@@H](CCc2ccc(O)cc2)CCC[C@H]1CCc1ccc(OCCF)cc1`, the Ratio Ki in the assay filed under Rattus norvegicus [5] turned out to be 96; in the assay filed under Rattus norvegicus [2], 335. For the same compound, the Ki in assay [1] was 10.4 µM; in assay [3], 0.031 µM; in assay [4], 2.97 µM.
With `CN1[C@@H](CCc2ccccc2)CCC[C@H]1CCc1ccccc1` [LOBELANE], the inhibitory constant (Ki) in assay [1] was 3.6 µM; in assay [4] it was 1.05 µM.
On to `OC[C@H](O)CN1[C@@H](CCc2ccc(OCCF)cc2)CCC[C@H]1CCc1ccc(OCCF)cc1`, for which the Ratio Ki worked out at 30 in the assay listed under Rattus norvegicus [5] and 275 in the assay filed under Rattus norvegicus [2]. The inhibition constant (Ki) in assay [1] was determined as 33 µM; in assay [3] it was 0.12 µM; in assay [4], 3.69 µM.
